Reference: ChEMBL document CHEMBL3097988, “Synthesis and characterization of new N-(4-(4-chloro-1H-imidazol-1-yl)-3-methoxyphenyl)amide/sulfonamide derivatives as possible antimicrobial and antitubercular agents” (2014)
Converted amounts (≈) assume the structure as drawn.

Key:
Format in all cases: functional
[1] = test system: Mycobacterium tuberculosis; assay: Antimicrobial activity against Mycobacterium tuberculosis H37Rv ATCC 27294 after 7 days by resazurin assay; conditions: H37Rv ATCC 27294, 168 h
Procedure, shortened: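 Resazurin microtitre assay. Cultures were grown in Middlebrook 7H9 with 10% OADC and added to fresh medium in 96-well plates. Test compounds came from 2 mg/mL DMF stocks, with DMF-only controls. Plates were incubated 7 days at 37 °C, then resazurin was added and read after 1 h at 37 °C. MIC was the lowest concentration preventing the blue-to-pink change.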

[2] = test system: Escherichia coli; assay: Antimicrobial activity against Escherichia coli ATCC 25922 after 16 to 18 hrs by […]
[3] = test system: Staphylococcus aureus; assay: Antimicrobial activity against Staphylococcus aureus ATCC 25923 after 16 to 18 hrs by […]
[4] = test system: Candida albicans; assay: Antimicrobial activity against Candida albicans after 3 to 4 days by serial plate dilution method
Procedure, shortened: (§1)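 Fungal MIC by serial plate dilution. Sabouraud agar (peptone, D-glucose, agar; pH 5.7) plates seeded with saline spore suspension, dried 1 h at 37 °C. Wells punched and filled with compound in DMSO; DMSO-only control. Triplicate plates held 3–4 days at 37 °C; inhibition zone diameter measured. Amphotericin B positive control. Tested range […] per mL.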

[5] = test system: Klebsiella pneumoniae; assay: Ratio of ciprofloxacin MIC to compound MIC for Klebsiella pneumoniae ATCC 13883
[6] = test system: Aspergillus flavus; assay: Antimicrobial activity against Aspergillus flavus after 3 to 4 days by serial plate dilution method; procedure, shortened: as §1
[7] = test system: Mycobacterium tuberculosis; assay: Antimicrobial activity against Mycobacterium tuberculosis H37Rv ATCC 27294 at 1 to 100 ug/ml after 7 days by resazurin assay
Procedure, shortened: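 Preliminary screen at three concentrations (1, 10 and 100) by resazurin microtitre assay. Cultures were grown in Middlebrook 7H9 with 10% OADC, and compounds came from 2 mg/mL DMF stocks with DMF controls. Plates were incubated 7 days at 37 °C, and resazurin colour was read after 1 h. Inhibition was scored as no blue-to-pink change.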

[8] = test system: Staphylococcus aureus; assay: Ratio of ciprofloxacin MIC to compound MIC for Staphylococcus aureus ATCC 25923
[9] = test system: Mycolicibacterium fortuitum; assay: Antimicrobial activity against Mycobacterium fortuitum ATCC 19542 after 7 days by resazurin assay; conditions: ATCC 19542, 168 h
[10] = test system: Klebsiella pneumoniae; assay: Antimicrobial activity against Klebsiella pneumoniae ATCC 13883 after 16 to 18 hrs by serial plate dilution method
Procedure, shortened: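 Bacterial MIC by serial dilution in Mueller-Hinton broth adjusted to pH 5.0 with phosphate buffer. Tubes inoculated with standardized bacterial suspension, incubated 16–18 h at 37 °C. MIC read as lowest concentration with no visible growth. Range […] per mL. DMSO as negative control, ciprofloxacin as positive control.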

[11] = test system: Rhizopus; assay: Antimicrobial activity against Rhizopus sp. after 3 to 4 days by serial plate dilution method; procedure, shortened: as §1
[12] = test system: Mycolicibacterium smegmatis; assay: Antimicrobial activity against Mycobacterium smegmatis (MC2) ATCC 19420 after 7 days by resazurin assay; conditions: (MC2) ATCC 19420, 168 h

Compound | MIC [1] [µg/mL] | MIC [2] [µg/mL] | MIC [3] [µg/mL] | MIC [4] [µg/mL] | Ratio [5] | MIC [6] [µg/mL] | inhibition (INH) [7] [%] | Ratio [8] | MIC [9] [µg/mL] | MIC [10] [µg/mL] | MIC [11] [µg/mL] | MIC [12] [µg/mL]
COc1cc(NS(=O)(=O)Cc2cccc(C(F)(F)F)c2)ccc1-n1cnc(Cl)c1 | 1.25 (≈ 2.8 µM) | 64 (≈ 144 µM) | 4 (≈ 8.97 µM) | 64 (≈ 144 µM) | 2 | 32 (≈ 71.8 µM) | 90 | 1 | 10 (≈ 22.4 µM) | 4 (≈ 8.97 µM) | 128 (≈ 287 µM) | 
COc1cc(NS(=O)(=O)c2c(F)ccc(C(F)(F)F)c2Cl)ccc1-n1cnc(Cl)c1 | 0.625 (≈ 1.29 µM) | 4 (≈ 8.26 µM) | 4 (≈ 8.26 µM) | 8 (≈ 16.5 µM) | 1 | 16 (≈ 33 µM) | 90 | 1 | 10 (≈ 20.7 µM) | 8 (≈ 16.5 µM) | 16 (≈ 33 µM) | 1.25 (≈ 2.58 µM)
COc1cc(NS(=O)(=O)c2ccc(C(F)(F)F)cc2)ccc1-n1cnc(Cl)c1 | 0.625 (≈ 1.45 µM) | 16 (≈ 37.1 µM) | 4 (≈ 9.26 µM) | 8 (≈ 18.5 µM) | 1 | 16 (≈ 37.1 µM) | 95 | 1 | 10 (≈ 23.2 µM) | 8 (≈ 18.5 µM) | 16 (≈ 37.1 µM) | 1.25 (≈ 2.89 µM)
COc1cc(NC(=O)c2cccs2)ccc1-n1cnc(Cl)c1 | 5 (≈ 15 µM) | 128 (≈ 383 µM) | 128 (≈ 383 µM) | 256 (≈ 767 µM) |  | 64 (≈ 192 µM) | 90 |  | 2.5 (≈ 7.49 µM) | 64 (≈ 192 µM) | 32 (≈ 95.9 µM) | 1.25 (≈ 3.74 µM)
COc1cc(NS(=O)(=O)c2ccc([N+](=O)[O-])cc2)ccc1-n1cnc(Cl)c1 | 0.625 (≈ 1.53 µM) | 128 (≈ 313 µM) | 128 (≈ 313 µM) | 256 (≈ 626 µM) |  | 128 (≈ 313 µM) | 90 |  | 1.25 (≈ 3.06 µM) | 64 (≈ 157 µM) | 64 (≈ 157 µM) | 10 (≈ 24.5 µM)
COc1ccc(S(=O)(=O)Nc2ccc(-n3cnc(Cl)c3)c(OC)c2)cc1OC | 1.25 (≈ 2.95 µM) | 128 (≈ 302 µM) | 256 (≈ 604 µM) | 128 (≈ 302 µM) |  | 256 (≈ 604 µM) | 90 |  | 1.25 (≈ 2.95 µM) | 256 (≈ 604 µM) | 128 (≈ 302 µM) | 1.25 (≈ 2.95 µM)
COc1cc(NC(=O)c2ccc([N+](=O)[O-])cc2)ccc1-n1cnc(Cl)c1 | 1.25 (≈ 3.35 µM) | > 256 | 256 (≈ 687 µM) | > 256 |  | > 256 | <90 |  | 1.25 (≈ 3.35 µM) | > 256 | 256 (≈ 687 µM) | 2.5 (≈ 6.71 µM)
COc1cc(NS(=O)(=O)c2cc(F)cc(C(F)(F)F)c2)ccc1-n1cnc(Cl)c1 | 0.625 (≈ 1.39 µM) | 4 (≈ 8.89 µM) | 4 (≈ 8.89 µM) | 8 (≈ 17.8 µM) | 1 | 8 (≈ 17.8 µM) | 95 | 1 | 10 (≈ 22.2 µM) | 8 (≈ 17.8 µM) | 16 (≈ 35.6 µM) | 10 (≈ 22.2 µM)
